Among the data in PubChem BioAssay are viability, differential viability (reversal) and inhibition values, retold here.

Activity calls are given as the source filed them.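 The calls were made as follows, unless noted: active = viability at or under a set limit in both replicates, limit being median viability minus 3 SD (cut at about 48% in these data, passing the limit was not always enough); inconclusive = at or under the limit in just one replicate; inactive = at or above the limit in both replicates.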 Peptide text beside a SMILES is read from it. * marks the point of attachment. Boc = CC(C)(C)OC(=O)*

Assay [1] in a line: HUVEC growth inhibition – cell-based, human, primary screen (AID 575;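 active = viability at or below 30% in both replicate assays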;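 also: 100% = median of untreated cell wells with 0.1% DMSO on each plate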). To be noted: HUVEC proliferation, CellTiter-Glo luminescence, 72 h; at 10 µM; stronger effect = lower value. In a few lines:
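System: primary human umbilical vein endothelial cells; Quantity: 1250 endothelial cells in each well; Buffer or medium: supplemented EBM, 2% fetal bovine serum; Doses: one dose, 10 µM final, 0.1% DMSO; Incubation: 72 h compound incubation; Technique: ATP-based CellTiter-Glo luminescent read; Evaluation: percent of median DMSO-control luminescence; Controls: vehicle and MePR control wells.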
For orientation: Cellular ATP, detected with luciferase, serves as a proxy for viable cell number.

A short description of assay [2]: growth inhibitors of H69AR lung tumor, primary screen, human, duplicate replicates (AID 580).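 Also: 100% = mean luminescence of untreated wells and 0% = no signal.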 To be noted: H69AR lung tumor cells viability, ATP luminescence, 72 h; at 10 µM; stronger effect = lower value.
A short description of assay [3]: reversal of MRP1-mediated doxorubicin resistance, pilot screen, H69AR cells, doxorubicin co-treatment (AID 601;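 active = viability loss from added drug above about 55%, and viability with drug at most 40%, in both replicates, limit read from the data, passing the limit was not always enough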). Conditions: CellTiter-Glo, 72 h, at 10 µM; for differential viability (reversal): stronger effect = higher value.
A short description of assay [4]: 384-well plate pilot, post-Golgi transport modulator project, inhibition of yeast transport mutant growth (AID 636; in the data active = inhibition above about 31%). To be noted: absorbance 615 nm, about 18 h, stronger effect = higher value.
Assay [5] can be described thus: growth suppression of yeast trafficking mutant, preliminary HTS, modulators of trafficking downstream of Golgi apparatus project, 1536-format plate, OD 615 nm (AID 637; in the data active = inhibition above about 30%). To be noted: yeast transport mutant growth, absorbance 615 nm, 18 h; stronger effect = higher value.
Where [6] appears, read: H69AR cells + 2 uM doxorubicin, measured here: viability with 2 uM doxorubicin, stronger effect = lower value.
[7] abbreviates: H69AR cells, compound alone cytotoxicity.

Regarding `COC(=O)c1ccc2c(c1)C(=O)N(C1CCCCC1)C2=O`, the viability (as a rule, a read-out of living cells in per cent, often relative to untreated cells) in assay [1] was 105% (inactive); in assay [2] it was 104% (inactive); in assay [3] (setting [6]), 96.7%; in assay [3] (setting [7]), 104%. Further, in assay [3] (H69AR cells + 2 uM doxorubicin), the differential viability (reversal) was 7.39% (inactive). Moreover, the inhibition (usually the change of the read-out against control, counted positive when it falls) in assay [4] was -2.93% (inactive); in assay [5], 1.11% (inactive).

With `S=c1nc(C2CC2)[nH]c2ccccc12`, the viability in assay [1] is 78.3% (inactive); in assay [2] it was 94% (inactive); in assay [3] (setting [6]), 88%; in assay [3] (setting [7]), 94%. In assay [3] (H69AR cells + 2 uM doxorubicin), the differential viability (reversal) is 5.99% (inactive). The inhibition in assay [4] is -0.92% (inactive); in assay [5], 0.63% (inactive).

In the case of `FC(F)(F)c1cc(-c2ccco2)nc(-n2nnc3ccccc32)n1`, the viability was 59.5% (inactive) in assay [1], 79.8% (inactive) in assay [2], 78.3% in assay [3] (setting [6]) and 79.8% in assay [3] (setting [7]). Besides, the differential viability (reversal) in assay [3] (H69AR cells + 2 uM doxorubicin) is 1.45% (inactive). Besides, the inhibition in assay [4] was -0.91% (inactive); in assay [5], 0.32% (inactive).

Regarding `Cc1ccc(C)c(SCC(=O)Nc2nnc(-c3ccccc3)o2)c1`, the viability was 48.4% (inactive) in assay [1], 74.9% (inactive) in assay [2], 75.6% in assay [3] (setting [6]) and 74.9% in assay [3] (setting [7]). The differential viability (reversal) in assay [3] (H69AR cells + 2 uM doxorubicin) is -0.675% (inactive). Moreover, the inhibition in assay [4] is -3.64% (inactive); in assay [5], -1.27% (inactive).

In the case of `O=C(NCc1ccco1)c1cccc(-c2nnc(-c3ccccc3)o2)c1`, the viability in assay [1] was 59.4% (inactive); in assay [2] it was 85.8% (inactive); in assay [3] (setting [6]) it was 80.3%; in assay [3] (setting [7]) it was 85.8%. Further, in assay [3] (H69AR cells + 2 uM doxorubicin), the differential viability (reversal) was 5.49% (inactive). Moreover, the inhibition was -4.8% (inactive) in assay [4] and 2.86% (inactive) in assay [5].

With `CCN(CC(=O)O)S(=O)(=O)c1cc(Cl)ccc1Cl`, the viability in assay [1] was 96.5% (inactive); in assay [2] it was 90.9% (inactive); in assay [3] (setting [6]), 92%; in assay [3] (setting [7]), 90.9%. Further, the differential viability (reversal) in assay [3] (H69AR cells + 2 uM doxorubicin) is -1.08% (inactive). For the same molecule, the inhibition is -7.2% (inactive) in assay [4] and -1.75% (inactive) in assay [5].

For the molecule `CC(=O)Nc1cccc(-c2nnc(-c3ccccc3)o2)c1`, the viability is 88.8% (inactive) in assay [1], 92.6% (inactive) in assay [2], 85.8% in assay [3] (setting [6]) and 92.6% in assay [3] (setting [7]). Also, the differential viability (reversal) in assay [3] (H69AR cells + 2 uM doxorubicin) was 6.77% (inactive). Further, the inhibition in assay [4] was -5.58% (inactive); in assay [5], -1.9% (inactive).

`COc1ccc(NC(=O)c2ccco2)cc1NC(=O)c1cccs1`: the viability is 92.2% (inactive) in assay [1], 88.5% (inactive) in assay [2], 92% in assay [3] (setting [6]) and 88.5% in assay [3] (setting [7]). Further, the differential viability (reversal) in assay [3] (H69AR cells + 2 uM doxorubicin) is -3.49% (inactive). The values for the inhibition in assay [4] and in assay [5] were 0.13% (inactive) and 13.8% (inactive), respectively.

`O=C(Nc1cc(C(F)(F)F)ccc1Cl)C1CCN(c2nnc(-n3cccc3)s2)CC1`: the viability in assay [1] is 80.2% (inactive); in assay [2], 70.9% (inactive); in assay [3] (setting [6]), 63.3%; in assay [3] (setting [7]), 70.9%. In addition, in assay [3] (H69AR cells + 2 uM doxorubicin), the differential viability (reversal) is 7.64% (inactive). In addition, the inhibition in assay [4] is -6% (inactive); in assay [5], 2.22% (inactive).

For `COC(=O)Cn1c2ccccc2c2nc(C)sc21`, the viability in assay [1] is 87.2% (inactive); in assay [2] it was 92.7% (inactive); in assay [3] (setting [6]), 91.5%; in assay [3] (setting [7]) it was 92.7%. In addition, the differential viability (reversal) in assay [3] (H69AR cells + 2 uM doxorubicin) was 1.14% (inactive). The inhibition in assay [4] is -0.8% (inactive); in assay [5], -3.65% (inactive).

As to `Cc1ccc(C(=O)Nc2ccc3c(c2)OCO3)o1`, the viability in assay [1] is 83% (inactive); in assay [2] it was 69.6% (inactive); in assay [3] (setting [6]), 75.3%; in assay [3] (setting [7]), 69.6%. In addition, the differential viability (reversal) in assay [3] (H69AR cells + 2 uM doxorubicin) was -5.72% (inactive). Besides, the inhibition was -2.6% (inactive) in assay [4] and -3.81% (inactive) in assay [5].

In the case of `CS(=O)(=O)N(CC(=O)N1CCCCCC1)c1ccccc1`, the viability is 95.2% (inactive) in assay [1], 98.2% (inactive) in assay [2], 90% in assay [3] (setting [6]) and 98.2% in assay [3] (setting [7]). Moreover, the differential viability (reversal) in assay [3] (H69AR cells + 2 uM doxorubicin) was 8.29% (inactive). Also, the figures for the inhibition in assay [4] and in assay [5] were -5.79% (inactive) and 1.9% (inactive), respectively.

On to `CCOc1ccc(OCC)c(NS(=O)(=O)c2ccc3c(c2)n(C)c(=O)c(=O)n3C)c1`, for which the viability in assay [1] was 112% (inactive); in assay [2], 95.1% (inactive); in assay [3] (setting [6]), 89.7%; in assay [3] (setting [7]), 95.1%. Moreover, the differential viability (reversal) in assay [3] (H69AR cells + 2 uM doxorubicin) was 5.37% (inactive). Besides, the inhibition is -0.13% (inactive) in assay [4] and 1.27% (inactive) in assay [5].

For the molecule `Cc1csc(NC(=O)c2cccc(S(=O)(=O)N3CCCCC3)c2)n1`, the viability in assay [1] was 70.6% (inactive); in assay [2], 87.5% (inactive); in assay [3] (setting [6]), 91.5%; in assay [3] (setting [7]) it was 87.5%. Further, the differential viability (reversal) in assay [3] (H69AR cells + 2 uM doxorubicin) is -3.96% (inactive). In addition, the inhibition in assay [4] was -3.51% (inactive); in assay [5] it was -9.05% (inactive).

`CC(C)(C)OC(=O)N1CCCC1C(=O)N1CCCC1C(=O)N1CCCC1C(=O)O` (stereo not drawn) (Boc-Pro-Pro-Pro-OH; configuration not given here): the viability in assay [1] is 101% (inactive); in assay [2], 97.9% (inactive); in assay [3] (setting [6]), 94.8%; in assay [3] (setting [7]), 97.9%. The differential viability (reversal) in assay [3] (H69AR cells + 2 uM doxorubicin) was 3.05% (inactive). In addition, the figures for the inhibition in assay [4] and in assay [5] were -5.06% (inactive) and -0.95% (inactive), respectively.

As to `CCS(=O)(=O)c1nc2ccccc2n1CC(=O)N1CCOCC1`, the viability was 95.4% (inactive) in assay [1], 91% (inactive) in assay [2], 87.2% in assay [3] (setting [6]) and 91% in assay [3] (setting [7]). For the same molecule, the differential viability (reversal) in assay [3] (H69AR cells + 2 uM doxorubicin) is 3.73% (inactive). For the same molecule, the inhibition in assay [4] is -5.32% (inactive); in assay [5] it was -1.27% (inactive).

Take `COc1ccc(OC)c(NC(=O)Cc2coc3ccc(C)cc23)c1`: the viability is 76.7% (inactive) in assay [1], 82.1% (inactive) in assay [2], 78.3% in assay [3] (setting [6]) and 82.1% in assay [3] (setting [7]). Besides, the differential viability (reversal) in assay [3] (H69AR cells + 2 uM doxorubicin) was 3.86% (inactive). Moreover, the inhibition in assay [4] is -6.05% (inactive); in assay [5], 0.48% (inactive).

On to `COc1ccc(N2C(=O)CC(N3CCN(S(=O)(=O)c4c(F)cccc4F)CC3)C2=O)cc1OC` (stereo not given), for which the viability was 107% (inactive) in assay [1], 103% (inactive) in assay [2], 94.3% in assay [3] (setting [6]) and 103% in assay [3] (setting [7]). The differential viability (reversal) in assay [3] (H69AR cells + 2 uM doxorubicin) is 8.42% (inactive). In addition, the inhibition in assay [4] is -2.34% (inactive); in assay [5], -6.35% (inactive).

Consider `CCOC(=O)c1sc(NC(=O)CSc2nc3c(cc2C#N)CCC3)c(C#N)c1C`, for which the viability in assay [1] was 74.7% (inactive); in assay [2], 91.1% (inactive); in assay [3] (setting [6]), 99.5%; in assay [3] (setting [7]) it was 91.1%. The differential viability (reversal) in assay [3] (H69AR cells + 2 uM doxorubicin) was -8.41% (inactive). Moreover, the inhibition is -5% (inactive) in assay [4] and -0.32% (inactive) in assay [5].

For `COc1ccc(CN2C(=O)C(O)(CC(=O)c3c(C)n[nH]c3C)c3ccccc32)cc1OC` (stereo not given), the viability in assay [1] was 105% (inactive); in assay [2], 95.4% (inactive); in assay [3] (setting [6]), 92%; in assay [3] (setting [7]), 95.4%. The differential viability (reversal) in assay [3] (H69AR cells + 2 uM doxorubicin) is 3.36% (inactive). Moreover, the inhibition is -0.53% (inactive) in assay [4] and -4.44% (inactive) in assay [5].
